We go through three compounds from ChEMBL document CHEMBL4118021, “Studies of TAK1-centered polypharmacology with novel covalent TAK1 inhibitors” (Bioorg Med Chem, 2017).

The source made the active and inactive calls. No cut-off for these calls is given here.

Common to all, as to assay type: cell-based
The target of experiment [1] is Serine/threonine-protein kinase 38 (Homo sapiens) (UniProt Q15208). Nature of the experiment: Inhibition of NDR1 in human SKCO1 cells at 1 uM after 4 hrs using biotin labeled DIKPDNLLLDSK probe by mass-spectrometric analysis relative to control.
Experiment [2] addresses Phosphatidylinositol 5-phosphate 4-kinase type-2 gamma (Homo sapiens) (UniProt Q8TBX8). The experiment in a line: Inhibition of PIP4K2C in human SKCO1 cells at 1 uM after 4 hrs using biotin labeled TLVIKEVSSEDIADMHSNLSNYHQYIVK probe by mass-spectrometric analysis relative to control.
In experiment [3] the target is Small ribosomal subunit protein uS2 (Homo sapiens) (UniProt P08865). The experiment in a line: Binding affinity to RPSA in human NCI-H23 cells at 1 uM by mass spectrometry based pull down assay.
For experiment [4], the target named is Probable ATP-dependent RNA helicase DDX17 (Homo sapiens) (UniProt Q92841). Nature of the experiment: Binding affinity to DDX17 in human NCI-H23 cells at 1 uM by mass spectrometry based pull down assay.
Experiment [5] addresses Endothelial differentiation-related factor 1 (Homo sapiens) (UniProt O60869). The experiment in a line: Binding affinity to EDF1 in human NCI-H23 cells at 1 uM by mass spectrometry based pull down assay.
Experiment [6] addresses Serine/threonine-protein kinase WNK1 (Homo sapiens) (UniProt Q9H4A3). The experiment in a line: Binding affinity to WNK1 in human NCI-H23 cells at 1 uM by mass spectrometry based pull down assay.
Experiment [7] addresses Bifunctional glutamate/proline--tRNA ligase (Homo sapiens) (UniProt P07814). Nature of the experiment: Binding affinity to EPRS in human NCI-H23 cells at 1 uM by mass spectrometry based pull down assay.
Experiment [8] concerns NCI-H23. Nature of the experiment: Binding affinity to PSMA5 in human NCI-H23 cells at 1 uM by mass spectrometry based pull down assay.
Experiment [9] has as its target Aspartyl aminopeptidase (Homo sapiens) (UniProt Q9ULA0). Nature of the experiment: Binding affinity to DNPEP in human NCI-H23 cells at 1 uM by mass spectrometry based pull down assay.
Experiment [10] concerns the target Melanoma-associated antigen 4 (Homo sapiens) (UniProt P43358). Nature of the experiment: Binding affinity to MAGEA4 in human NCI-H23 cells at 1 uM by mass spectrometry based pull down assay.
The target of experiment [11] is Glutamate--cysteine ligase regulatory subunit (Homo sapiens) (UniProt P48507). Nature of the experiment: Binding affinity to GCLM in human NCI-H23 cells at 1 uM by mass spectrometry based pull down assay.
Experiment [12] addresses StAR-related lipid transfer protein 7, mitochondrial (Homo sapiens) (UniProt Q9NQZ5). Nature of the experiment: Binding affinity to STARD7 in human NCI-H23 cells at 1 uM by mass spectrometry based pull down assay.
The target in experiment [13] is Tropomyosin alpha-4 chain (Homo sapiens) (UniProt P67936). The experiment in a line: Binding affinity to TPM4 in human NCI-H358 cells at 1 uM by mass spectrometry based pull down assay.
Experiment [14] deals with Alpha-2-HS-glycoprotein (Homo sapiens) (UniProt P02765). Nature of the experiment: Binding affinity to AHSG in human NCI-H358 cells at 1 uM by mass spectrometry based pull down assay. Summed up:
(§1)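 NCI-H23 or NCI-H358 cells were grown and lysed. Lysates were incubated overnight at 4 °C with 1 μM biotinylated covalent probe or DMSO, then pulled down on streptavidin beads. Proteins were run on polyacrylamide gels and stained with Coomassie. Bands were excised, digested and identified by mass spectrometry.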

In experiment [15] the target is E3 ubiquitin-protein ligase HUWE1 (Homo sapiens) (UniProt Q7Z6Z7). Nature of the experiment: Binding affinity to HUWE1 in human NCI-H358 cells at 1 uM by mass spectrometry based pull down assay.
The target of experiment [16] is Coatomer subunit beta (Homo sapiens) (UniProt P53618). The experiment in a line: Binding affinity to COPB1 in human NCI-H358 cells at 1 uM by mass spectrometry based pull down assay.
Chain of Coatomer subunit beta (Homo sapiens) (P53618 whole entry): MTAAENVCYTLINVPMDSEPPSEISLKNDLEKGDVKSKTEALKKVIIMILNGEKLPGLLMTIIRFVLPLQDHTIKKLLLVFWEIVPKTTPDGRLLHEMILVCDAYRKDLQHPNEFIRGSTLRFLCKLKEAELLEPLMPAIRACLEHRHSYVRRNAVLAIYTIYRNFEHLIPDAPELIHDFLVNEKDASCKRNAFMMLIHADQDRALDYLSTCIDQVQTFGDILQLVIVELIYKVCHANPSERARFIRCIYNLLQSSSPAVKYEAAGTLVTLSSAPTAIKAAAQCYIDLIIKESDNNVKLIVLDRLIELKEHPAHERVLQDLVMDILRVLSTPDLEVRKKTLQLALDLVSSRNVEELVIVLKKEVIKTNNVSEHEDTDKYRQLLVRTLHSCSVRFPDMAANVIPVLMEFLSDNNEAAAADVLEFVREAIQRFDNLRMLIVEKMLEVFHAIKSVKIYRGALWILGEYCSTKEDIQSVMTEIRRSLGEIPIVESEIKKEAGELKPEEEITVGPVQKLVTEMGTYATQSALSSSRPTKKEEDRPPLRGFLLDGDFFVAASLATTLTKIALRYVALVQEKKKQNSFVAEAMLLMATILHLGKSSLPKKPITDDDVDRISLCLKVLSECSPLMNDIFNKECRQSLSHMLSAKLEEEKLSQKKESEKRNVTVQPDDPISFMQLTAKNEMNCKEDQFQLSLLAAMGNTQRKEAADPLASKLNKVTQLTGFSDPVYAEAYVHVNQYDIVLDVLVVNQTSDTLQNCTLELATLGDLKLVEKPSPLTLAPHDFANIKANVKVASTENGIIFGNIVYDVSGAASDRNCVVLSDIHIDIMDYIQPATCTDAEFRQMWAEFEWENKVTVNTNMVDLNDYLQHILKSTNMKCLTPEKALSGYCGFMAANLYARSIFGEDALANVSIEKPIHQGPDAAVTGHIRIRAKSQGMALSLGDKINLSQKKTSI
The target in experiment [17] is Tyrosine-protein kinase Yes (Homo sapiens) (UniProt P07947). The experiment in a line: Binding affinity to YES1 in human NCI-H358 cells at 1 uM by mass spectrometry based pull down assay.
In experiment [18] the target is AH receptor-interacting protein (Homo sapiens) (UniProt O00170). The experiment in a line: Binding affinity to AIP in human NCI-H358 cells at 1 uM by mass spectrometry based pull down assay. Summed up:
as §1

Experiment [19] deals with 80S Ribosome (Homo sapiens) (UniProt P08865+P42677+P62753+P15880+P23396+P61247+P62701+P22090+P46782+P62081+P62241+P46781+P46783+P62280+P25398+P62277+P62263+P62841+P62244+P62249+P08708+P62269+P39019+P60866+P63220+P62266+P62847+P62851+P62854+P62979+P62857+P62273+P62861+P39023+P36578+P46777+Q02878+P18124+P62424+P62917+P32969+P27635+P62906+P62913+P30050+P26373+P40429+P50914+P61313+P18621+Q07020+Q02543+P84098+P46778+P35268+P62829+P62750+P83731+P61254+P61353+P46776+P46779+P47914+P62888+P62899+P62910+P49207+P42766+P18077+Q9Y3U8+P83881+P61927+P61513+P63173+P62891+P62945+P05388+P05386). The experiment in a line: Binding affinity to RPL31 in human NCI-H358 cells at 1 uM by mass spectrometry based pull down assay.

Experiment [20] addresses Ras-related protein Rab-22A (Homo sapiens) (UniProt Q9UL26). Nature of the experiment: Binding affinity to RAB22A in human NCI-H358 cells at 1 uM by mass spectrometry based pull down assay.
Experiment [21] deals with YTH domain-containing family protein 2 (Homo sapiens) (UniProt Q9Y5A9). The experiment in a line: Binding affinity to YTHDF2 in human NCI-H358 cells at 1 uM by mass spectrometry based pull down assay.
The target in experiment [22] is Large ribosomal subunit protein bL12m (Homo sapiens) (UniProt P52815). The experiment in a line: Binding affinity to MRPL12 in human NCI-H358 cells at 1 uM by mass spectrometry based pull down assay.
Experiment [23] deals with Very-long-chain 3-oxoacyl-CoA reductase (Homo sapiens) (UniProt Q53GQ0). The experiment in a line: Binding affinity to HSD17B12 in human NCI-H358 cells at 1 uM by mass spectrometry based pull down assay.
Chain of Very-long-chain 3-oxoacyl-CoA reductase (Homo sapiens) (Q53GQ0 whole entry): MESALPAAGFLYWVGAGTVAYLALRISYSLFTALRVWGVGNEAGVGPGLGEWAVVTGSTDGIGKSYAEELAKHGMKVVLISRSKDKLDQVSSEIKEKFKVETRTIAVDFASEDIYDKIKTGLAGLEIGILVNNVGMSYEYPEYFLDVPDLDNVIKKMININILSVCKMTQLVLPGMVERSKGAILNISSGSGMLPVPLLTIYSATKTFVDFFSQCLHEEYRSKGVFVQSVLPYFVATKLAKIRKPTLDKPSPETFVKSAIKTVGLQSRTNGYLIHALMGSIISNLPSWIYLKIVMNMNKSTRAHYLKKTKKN
In experiment [24] the target is GTP-binding protein Rheb (Homo sapiens) (UniProt Q15382). Nature of the experiment: Binding affinity to RHEB in human NCI-H358 cells at 1 uM by mass spectrometry based pull down assay.
For experiment [25], the target named is Proteasome adapter and scaffold protein ECM29 (Homo sapiens) (UniProt Q5VYK3). Nature of the experiment: Binding affinity to KIAA0368 in human NCI-H358 cells at 1 uM by mass spectrometry based pull down assay.
Experiment [26] addresses Protein disulfide-isomerase A3 (Homo sapiens) (UniProt P30101). Nature of the experiment: Binding affinity to PDIA3 in human NCI-H358 cells at 1 uM by mass spectrometry based pull down assay.
The test system of experiment [27] is NCI-H358. Nature of the experiment: Binding affinity to XRCC5 in human NCI-H358 cells at 1 uM by mass spectrometry based pull down assay.

Chain of AH receptor-interacting protein (Homo sapiens) (O00170 whole entry): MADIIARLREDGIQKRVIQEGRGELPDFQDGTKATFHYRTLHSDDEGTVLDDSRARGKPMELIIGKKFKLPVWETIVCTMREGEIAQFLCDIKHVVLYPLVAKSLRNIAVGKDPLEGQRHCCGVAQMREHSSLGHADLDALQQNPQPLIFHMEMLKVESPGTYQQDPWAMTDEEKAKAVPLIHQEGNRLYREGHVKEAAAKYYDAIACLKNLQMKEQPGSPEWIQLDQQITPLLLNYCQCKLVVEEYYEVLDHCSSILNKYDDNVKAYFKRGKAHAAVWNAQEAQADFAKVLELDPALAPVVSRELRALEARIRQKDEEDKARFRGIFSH
Chain of Ras-related protein Rab-22A (Homo sapiens) (Q9UL26 whole entry, the tested form may be a part): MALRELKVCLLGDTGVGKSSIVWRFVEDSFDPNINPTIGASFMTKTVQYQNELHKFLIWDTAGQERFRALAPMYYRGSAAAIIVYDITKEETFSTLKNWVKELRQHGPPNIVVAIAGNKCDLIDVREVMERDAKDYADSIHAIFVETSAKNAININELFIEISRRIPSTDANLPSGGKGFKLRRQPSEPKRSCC
Chain of Alpha-2-HS-glycoprotein (Homo sapiens) (P02765 whole entry): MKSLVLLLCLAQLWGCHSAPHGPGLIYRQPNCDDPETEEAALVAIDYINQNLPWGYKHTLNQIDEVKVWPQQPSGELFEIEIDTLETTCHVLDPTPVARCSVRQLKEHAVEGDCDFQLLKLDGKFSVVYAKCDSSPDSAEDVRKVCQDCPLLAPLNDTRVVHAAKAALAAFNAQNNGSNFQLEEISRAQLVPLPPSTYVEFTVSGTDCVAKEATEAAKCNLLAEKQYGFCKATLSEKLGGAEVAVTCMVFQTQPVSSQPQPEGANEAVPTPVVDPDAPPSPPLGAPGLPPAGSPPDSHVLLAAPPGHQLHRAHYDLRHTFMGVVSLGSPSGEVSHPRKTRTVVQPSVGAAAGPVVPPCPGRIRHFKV
Chain of Protein disulfide-isomerase A3 (Homo sapiens) (P30101 whole entry): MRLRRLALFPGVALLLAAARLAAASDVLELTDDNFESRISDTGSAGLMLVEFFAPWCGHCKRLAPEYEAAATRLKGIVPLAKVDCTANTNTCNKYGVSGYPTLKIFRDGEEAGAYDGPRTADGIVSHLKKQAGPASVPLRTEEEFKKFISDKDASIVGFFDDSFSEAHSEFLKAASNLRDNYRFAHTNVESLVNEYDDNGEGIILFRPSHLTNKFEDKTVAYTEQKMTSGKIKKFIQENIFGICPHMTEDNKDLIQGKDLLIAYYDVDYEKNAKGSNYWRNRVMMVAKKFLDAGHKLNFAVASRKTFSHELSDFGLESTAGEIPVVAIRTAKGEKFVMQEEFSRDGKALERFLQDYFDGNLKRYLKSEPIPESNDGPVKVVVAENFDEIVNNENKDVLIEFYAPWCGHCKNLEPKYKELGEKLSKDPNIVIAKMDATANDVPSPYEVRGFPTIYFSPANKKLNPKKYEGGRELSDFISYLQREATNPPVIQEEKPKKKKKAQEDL
Chain of Serine/threonine-protein kinase WNK1 (Homo sapiens) (Q9H4A3 whole entry, looked up): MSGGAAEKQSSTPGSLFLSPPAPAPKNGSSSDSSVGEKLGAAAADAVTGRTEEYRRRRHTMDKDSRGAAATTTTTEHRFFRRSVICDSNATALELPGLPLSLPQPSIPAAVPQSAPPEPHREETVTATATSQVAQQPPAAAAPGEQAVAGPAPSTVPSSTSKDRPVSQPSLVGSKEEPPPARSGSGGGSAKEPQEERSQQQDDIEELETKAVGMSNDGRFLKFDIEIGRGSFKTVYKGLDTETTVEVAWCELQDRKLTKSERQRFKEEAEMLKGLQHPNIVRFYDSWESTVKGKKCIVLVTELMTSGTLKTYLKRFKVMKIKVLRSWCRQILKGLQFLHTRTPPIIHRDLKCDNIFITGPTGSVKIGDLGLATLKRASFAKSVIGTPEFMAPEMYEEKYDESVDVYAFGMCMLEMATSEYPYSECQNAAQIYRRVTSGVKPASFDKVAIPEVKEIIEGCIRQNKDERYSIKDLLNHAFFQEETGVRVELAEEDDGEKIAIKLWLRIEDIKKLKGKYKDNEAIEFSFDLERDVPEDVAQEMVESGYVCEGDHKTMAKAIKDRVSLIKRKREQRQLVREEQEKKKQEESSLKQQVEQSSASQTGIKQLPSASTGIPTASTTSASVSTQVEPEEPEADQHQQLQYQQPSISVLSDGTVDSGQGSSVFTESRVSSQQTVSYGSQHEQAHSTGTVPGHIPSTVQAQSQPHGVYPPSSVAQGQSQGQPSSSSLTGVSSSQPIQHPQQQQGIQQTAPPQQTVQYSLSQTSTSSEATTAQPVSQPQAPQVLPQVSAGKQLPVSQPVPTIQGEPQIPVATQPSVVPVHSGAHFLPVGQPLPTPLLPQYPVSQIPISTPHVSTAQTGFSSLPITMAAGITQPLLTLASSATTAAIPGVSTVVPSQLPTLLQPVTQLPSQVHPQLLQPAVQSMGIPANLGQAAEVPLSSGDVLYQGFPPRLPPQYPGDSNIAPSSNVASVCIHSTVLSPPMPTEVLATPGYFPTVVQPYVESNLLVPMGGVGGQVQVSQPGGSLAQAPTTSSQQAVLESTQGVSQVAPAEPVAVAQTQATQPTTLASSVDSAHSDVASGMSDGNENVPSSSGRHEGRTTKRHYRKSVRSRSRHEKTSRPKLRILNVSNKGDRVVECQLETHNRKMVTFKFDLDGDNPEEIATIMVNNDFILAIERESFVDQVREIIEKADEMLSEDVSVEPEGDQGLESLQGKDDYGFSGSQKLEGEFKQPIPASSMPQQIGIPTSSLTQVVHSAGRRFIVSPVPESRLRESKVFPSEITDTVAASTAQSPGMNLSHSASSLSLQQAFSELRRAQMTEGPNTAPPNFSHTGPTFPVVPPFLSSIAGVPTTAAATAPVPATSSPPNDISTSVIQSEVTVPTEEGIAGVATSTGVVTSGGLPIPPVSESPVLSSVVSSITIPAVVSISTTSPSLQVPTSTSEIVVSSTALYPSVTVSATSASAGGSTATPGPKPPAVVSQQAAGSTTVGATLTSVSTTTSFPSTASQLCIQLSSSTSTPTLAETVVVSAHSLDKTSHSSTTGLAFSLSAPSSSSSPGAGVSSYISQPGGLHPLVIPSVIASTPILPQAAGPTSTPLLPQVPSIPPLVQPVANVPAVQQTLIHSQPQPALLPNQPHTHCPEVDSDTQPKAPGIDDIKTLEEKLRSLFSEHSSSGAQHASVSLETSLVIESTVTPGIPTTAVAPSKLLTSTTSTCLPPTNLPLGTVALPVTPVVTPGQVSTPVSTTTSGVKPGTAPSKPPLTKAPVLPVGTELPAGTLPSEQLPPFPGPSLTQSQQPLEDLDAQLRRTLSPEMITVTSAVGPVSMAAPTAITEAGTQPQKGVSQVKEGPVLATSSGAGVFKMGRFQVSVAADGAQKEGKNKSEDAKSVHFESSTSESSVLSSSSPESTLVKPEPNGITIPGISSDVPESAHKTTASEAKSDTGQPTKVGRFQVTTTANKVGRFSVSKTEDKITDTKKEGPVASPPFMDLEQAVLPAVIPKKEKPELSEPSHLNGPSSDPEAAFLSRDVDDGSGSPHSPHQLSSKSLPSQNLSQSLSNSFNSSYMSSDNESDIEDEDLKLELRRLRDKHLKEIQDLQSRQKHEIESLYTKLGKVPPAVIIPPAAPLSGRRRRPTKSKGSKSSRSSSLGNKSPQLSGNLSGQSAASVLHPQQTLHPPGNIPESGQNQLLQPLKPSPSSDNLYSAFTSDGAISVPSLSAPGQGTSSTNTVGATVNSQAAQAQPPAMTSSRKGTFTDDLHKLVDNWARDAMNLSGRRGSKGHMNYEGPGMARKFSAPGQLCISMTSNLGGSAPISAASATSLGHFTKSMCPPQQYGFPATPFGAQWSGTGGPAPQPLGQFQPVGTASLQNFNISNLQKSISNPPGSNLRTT

As for `C=CC(=O)Nc1ccccc1Nc1nc(Nc2ccc(N3CCN(C)CC3)cc2)ncc1Cl`, in experiment [1], the inhibition is -4.9%.
`COc1cc(O)c2c(c1)/C=C/C[C@H](O)[C@H](O)C(=O)/C=C\C[C@H](C)OC2=O`: in [2], the inhibition stood at 16.8%.
As for `C=CC(=O)Nc1ccccc1Nc1nc(Nc2ccc(N3CCN(CCOCCOCCOCCNC(=O)CCCC[C@@H]4SC[C@@H]5NC(=O)N[C@@H]54)CC3)cc2)ncc1Cl`, the outcome in experiment [3], in experiment [4], in experiment [5], in [6], in [7] and in experiment [8] was Active. The outcome in experiment [9], in [10], in [11], in experiment [12], in experiment [13] and in experiment [14] was Active. The outcome in experiment [15], in experiment [16], in experiment [17], in experiment [18], in [19] and in experiment [20] was Active. Also, the result in experiment [21], in [22], in experiment [23], in [24], in experiment [25] and in experiment [26] was Active. Besides, in experiment [27], the outcome was Active.
